Measurements published in ChEMBL document CHEMBL3272167, “Antimalarials. 3. 1,2,4-Triazines” (J Med Chem, 1976).
Active and inactive are the calls of the source. The rule behind the calls is not given here.

Assays:
Plasmodium berghei [1] = test: Antimalarial activity against trophozoite Plasmodium berghei infected in mouse assessed as increase in mean survival time at 640 mg/kg, sc administered as single dose 72 hrs after parasite infection; type: functional; details: route subcutaneous
How it was run: (§1)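 Mice were infected with P. berghei trophozoites and given one subcutaneous dose of test compound 72 h later. The read-out was the increase in mean survival time of treated over control animals (MSTT vs MSTC); prolongation of 2.5 days was taken as significant, and a 12-day minimum mean survival was required for activity. Survivors at 60 days without parasitemia counted as cured. The maximum dose was 640 mg/kg.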

Plasmodium gallinaceum [2] = test: Antimalarial activity against Plasmodium gallinaceum infected in chick assessed as increase in mean survival time at 80 mg/kg, sc administered as single dose 72 hrs after parasite infection; details: route subcutaneous
Plasmodium gallinaceum [3] = test: Antimalarial activity against Plasmodium gallinaceum infected in chick assessed as increase in mean survival time at 160 mg/kg, sc administered as single dose 72 hrs after parasite infection; details: route subcutaneous
Plasmodium berghei [4] = test: Antimalarial activity against trophozoite Plasmodium berghei infected in mouse assessed as increase in mean survival time at 320 mg/kg, sc administered as single dose 72 hrs after parasite infection; type: functional; details: route subcutaneous; how it was run: as §1
Plasmodium berghei [5] = test: Antimalarial activity against trophozoite Plasmodium berghei infected in mouse assessed as increase in mean survival time at 160 mg/kg, sc administered as single dose 72 hrs after parasite infection; type: functional; details: route subcutaneous; how it was run: as §1
Plasmodium gallinaceum [6] = test: Antimalarial activity against Plasmodium gallinaceum infected in chick assessed as increase in mean survival time at 320 mg/kg, sc administered as single dose 72 hrs after parasite infection; details: route subcutaneous
Plasmodium berghei [7] = test: Antimalarial activity against trophozoite Plasmodium berghei infected in mouse assessed as increase in mean survival time administered as single dose 72 hrs after parasite infection; type: functional, organism-based
How it was run: (§2)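 Mice were infected with P. berghei trophozoites and given one subcutaneous dose of test compound 72 h later, up to a maximum of 640 mg/kg. Mean survival time of treated mice was compared with untreated controls. A 2.5-day prolongation counted as significant, and activity required a mean survival of at least 12 days. Cure meant 60-day survival without parasitemia.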

Mus musculus [8] = test: Toxicity in trophozoite Plasmodium berghei infected in sc dosed mouse administered as single dose 72 hrs after parasite infection; type: organism-based; details: in vivo; how it was run: as §2
Plasmodium gallinaceum [9] = test: Antimalarial activity against Plasmodium gallinaceum infected in chick assessed as increase in mean survival time at 640 mg/kg, sc administered as single dose 72 hrs after parasite infection; details: route subcutaneous
Plasmodium gallinaceum [10] = test: Antimalarial activity against Plasmodium gallinaceum infected in chick assessed as increase in mean survival time at 240 mg/kg, sc administered as single dose 72 hrs after parasite infection; details: route subcutaneous
Gallus gallus (chicken) [11] = test: Toxicity in Plasmodium gallinaceum infected in chick at 480 mg/kg, sc administered as single dose 72 hrs after parasite infection; details: in vivo
Mus musculus [12] = test: Toxicity in trophozoite Plasmodium berghei infected in mouse at 640 mg/kg, sc administered as single dose 72 hrs after parasite infection; type: organism-based; set-up: dose 640 mg/kg, route subcutaneous; details: in vivo; how it was run: as §2
Plasmodium berghei [13] = test: Antimalarial activity against trophozoite Plasmodium berghei infected in mouse assessed as increase in mean survival time at 40 mg/kg, sc administered as single dose 72 hrs after parasite infection; type: functional; details: route subcutaneous; how it was run: as §1
Plasmodium berghei [14] = test: Antimalarial activity against trophozoite Plasmodium berghei infected in mouse assessed as increase in mean survival time at 20 mg/kg, sc administered as single dose 72 hrs after parasite infection; type: functional; details: route subcutaneous; how it was run: as §1
Plasmodium berghei [15] = test: Antimalarial activity against trophozoite Plasmodium berghei infected in mouse assessed as increase in mean survival time at 80 mg/kg, sc administered as single dose 72 hrs after parasite infection; type: functional; details: route subcutaneous; how it was run: as §1
Plasmodium berghei [16] = test: Antimalarial activity against trophozoite Plasmodium berghei infected in mouse assessed as increase in mean survival time at 10 mg/kg, sc administered as single dose 72 hrs after parasite infection; type: functional; details: route subcutaneous; how it was run: as §1
Plasmodium gallinaceum [17] = test: Antimalarial activity against Plasmodium gallinaceum infected in chick assessed as increase in mean survival time at 480 mg/kg, sc administered as single dose 72 hrs after parasite infection; details: route subcutaneous
Gallus gallus (chicken) [18] = test: Toxicity in Plasmodium gallinaceum infected in chick at 640 mg/kg, sc administered as single dose 72 hrs after parasite infection; details: in vivo

SMILES: Cc1ccc(-c2nnc(N)nc2N)cc1C
- MST (Plasmodium berghei [1]): 4.9 days

SMILES: Nc1nnc(-c2ccc3c(c2)OCO3)c(N)n1
- T/C (Plasmodium gallinaceum [2]): 1.7
- T/C (Plasmodium berghei [1]): 15.4
- T/C (Plasmodium gallinaceum [3]): 3.2
- T/C (Plasmodium berghei [4]): 12.2
- T/C (Plasmodium berghei [5]): 7.1
- T/C (Plasmodium gallinaceum [6]): 3.2

SMILES: Cc1ccc(S(=O)(=O)NC(=O)Nc2nnc(-c3ccc4c(c3)OCO4)c(N)n2)cc1
- Activity (Plasmodium berghei [7]): inactive

SMILES: COc1ccc(-c2nnc(NC(=O)Nc3ccccc3)nc2N)cc1OC
- Activity (Plasmodium berghei [7]): inactive

SMILES: Nc1nnc(-c2ccccc2)c(-c2ccccc2)n1
- Activity (Mus musculus [8]): Toxic

SMILES: Nc1nnc(-c2ccc(C(F)(F)F)cc2)c(N)n1
- T/C (Plasmodium berghei [1]): 0
- T/C (Plasmodium gallinaceum [9]): 9.9
- T/C (Plasmodium gallinaceum [10]): 6.4
- Activity (Gallus gallus (chicken) [11]): Toxic
- Activity (Mus musculus [12]): Toxic
- T/C (Plasmodium berghei [13]): 12.8
- T/C (Plasmodium berghei [14]): 12.8
- T/C (Plasmodium berghei [4]): 0
- T/C (Plasmodium berghei [15]): 0
- T/C (Plasmodium berghei [16]): 6.8
- T/C (Plasmodium gallinaceum [17]): 9.9
- T/C (Plasmodium berghei [5]): 0

SMILES: COc1ccc(-c2nnc(N)nc2N)cc1OC
- MST (Plasmodium berghei [1]): 11.7 days
- MST (Plasmodium berghei [4]): 10.1 days
- T/C (Plasmodium gallinaceum [6]): 7

SMILES: COc1ccc(-c2nnc(/N=C/N(C)C)nc2/N=C/N(C)C)cc1OC
- Activity (Plasmodium berghei [7]): inactive

SMILES: Cc1nnc(S)nc1S
- T/C (Plasmodium gallinaceum [9]): 4.4
- Activity (Gallus gallus (chicken) [18]): Toxic
- Activity (Mus musculus [8]): Toxic

SMILES: CS(=O)(=O)c1ccc(-c2nnc(N)nc2N)cc1
- Activity (Mus musculus [8]): Toxic

SMILES: Cc1ccc(-c2nnc(N)nc2N)cc1Cl
- T/C (Plasmodium berghei [1]): 9.9

SMILES: CSc1nnc(C)c(SC)n1
- Activity (Mus musculus [8]): Toxic

SMILES: CN(C)/C=N/c1nnc(-c2ccc3c(c2)OCO3)c(/N=C/N(C)C)n1
- Activity (Plasmodium berghei [7]): inactive
- MST (Plasmodium berghei [1]): 5.9 days
- T/C (Plasmodium gallinaceum [17]): 1.5

SMILES: Cc1nnc(N)nc1C
- Activity (Plasmodium berghei [7]): inactive
- MST (Plasmodium berghei [1]): 4.2 days

SMILES: Nc1nnc(-c2cccc(C(F)(F)F)c2)c(N)n1
- MST (Plasmodium berghei [1]): 4.6 days
- T/C (Plasmodium gallinaceum [10]): 2.2
- T/C (Plasmodium gallinaceum [6]): 1.5

SMILES: Cc1n[nH]c(=S)[nH]c1=O
- Activity (Mus musculus [8]): Toxic

SMILES: N#C/C(=N/NC(=N)N)c1cccs1.O=[N+]([O-])O
- Activity (Mus musculus [8]): Toxic
